Data reported in ChEMBL document CHEMBL1158464, “Structure-activity relationships and cancer-cell selective toxicity of novel inhibitors of glioma-associated oncogene homologue 1 (Gli1) mediated transcription” (J Med Chem, 2009).
Activity calls are given as the source filed them. The rule behind the calls is not given here.

Columns and labels:
DU-145 = test: Cytotoxicity against human DU145 cells at 40 uM/well after 68 hrs by alamar blue assay; assay type: functional, cell-based
Procedure, shortened: (§1)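 Cells plated in appropriate medium 24 h before compound. A 10 mM DMSO stock was diluted in EMEM to 160 µM (4×) and added in triplicate to a final 40 µM. Incubated 68 h at 37 °C, then Alamar Blue for 4 h at 37 °C. Fluorescence read at ex 510/em 590 nm. Viability taken relative to DMSO control wells.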

Daoy = test: Cytotoxicity against human DaOY cells at 40 uM/well after 68 hrs by alamar blue assay; assay type: functional, cell-based; procedure, shortened: as §1
LN-229 = test: Cytotoxicity against human LN229 cells at 40 uM/well after 68 hrs by alamar blue assay; assay type: functional, cell-based; procedure, shortened: as §1
BJ = test: Cytotoxicity against human TERT-immortalized human BJ cells at 40 uM/well after 68 hrs by alamar blue assay; assay type: cell-based; procedure, shortened: as §1
Raji = test: Cytotoxicity against human Raji cells at 40 uM/well after 68 hrs by alamar blue assay; assay type: functional, cell-based; procedure, shortened: as §1
HepG2 = test: Cytotoxicity against human HepG2 cells at 40 uM/well after 68 hrs by alamar blue assay; assay type: functional, cell-based; procedure, shortened: as §1
[1] = molecular target: T1, Zinc finger protein GLI1 (Homo sapiens) (UniProt P08151); test: Inhibition of exogenously transfected human Gli1-mediated transcriptional activity in mouse C3H10T1/2 cells at 40 uM after 24 hrs by luciferase reporter gene assay; assay type: cell-based; details: C3H 10T1/2
T1 sequence (whole entry): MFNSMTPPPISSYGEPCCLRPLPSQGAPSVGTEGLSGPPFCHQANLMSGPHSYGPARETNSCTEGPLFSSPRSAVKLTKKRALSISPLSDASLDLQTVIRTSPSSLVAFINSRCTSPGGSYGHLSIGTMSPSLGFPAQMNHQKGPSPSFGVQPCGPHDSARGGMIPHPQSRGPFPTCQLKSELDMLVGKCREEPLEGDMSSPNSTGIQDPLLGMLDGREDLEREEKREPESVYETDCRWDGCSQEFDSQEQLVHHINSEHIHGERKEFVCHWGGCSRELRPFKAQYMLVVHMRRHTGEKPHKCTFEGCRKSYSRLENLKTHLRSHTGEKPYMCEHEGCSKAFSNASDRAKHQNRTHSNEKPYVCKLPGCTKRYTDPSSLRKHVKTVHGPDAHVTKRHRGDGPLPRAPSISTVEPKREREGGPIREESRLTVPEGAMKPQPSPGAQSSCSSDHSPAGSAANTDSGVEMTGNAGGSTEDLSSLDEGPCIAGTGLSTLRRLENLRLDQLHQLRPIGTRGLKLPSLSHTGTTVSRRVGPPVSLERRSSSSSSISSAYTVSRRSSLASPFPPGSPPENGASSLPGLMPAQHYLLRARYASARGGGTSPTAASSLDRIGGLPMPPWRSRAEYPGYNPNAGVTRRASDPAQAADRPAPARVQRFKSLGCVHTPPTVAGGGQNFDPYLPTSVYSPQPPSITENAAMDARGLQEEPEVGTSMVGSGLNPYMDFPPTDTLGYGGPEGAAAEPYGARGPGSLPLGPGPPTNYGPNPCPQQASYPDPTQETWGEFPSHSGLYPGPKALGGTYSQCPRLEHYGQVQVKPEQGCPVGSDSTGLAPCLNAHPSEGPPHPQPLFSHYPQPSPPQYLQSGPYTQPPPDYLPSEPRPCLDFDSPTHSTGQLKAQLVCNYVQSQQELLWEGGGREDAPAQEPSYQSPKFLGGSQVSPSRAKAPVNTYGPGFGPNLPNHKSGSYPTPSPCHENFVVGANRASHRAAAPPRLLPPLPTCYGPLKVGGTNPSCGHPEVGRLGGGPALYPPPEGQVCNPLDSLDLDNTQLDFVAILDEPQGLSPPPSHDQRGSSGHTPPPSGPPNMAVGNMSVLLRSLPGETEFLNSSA
Procedure, shortened: (§2)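 They were replated 18 h later, given compound or DMSO 6 h after plating, and exposed for 24 h at 37 °C, 5% CO2. Lysate was read by dual luciferase as firefly/Renilla, triplicate, DMSO = 0%. IC50 came from curve fitting.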

[2] = molecular target: T1, Zinc finger protein GLI1 (Homo sapiens); test: Inhibition of exogenously transfected human Gli1-mediated transcriptional activity in mouse C3H10T1/2 cells at 20 uM after 24 hrs by luciferase reporter gene assay; assay type: cell-based; details: C3H 10T1/2; procedure, shortened: as §2
SJRH30 = test: Cytotoxicity against human Rh30 cells at 40 uM/well after 68 hrs by alamar blue assay; assay type: functional, cell-based; procedure, shortened: as §1
MDA-MB-231 = test: Cytotoxicity against human MDA-MB-231 cells at 40 uM/well after 68 hrs by alamar blue assay; assay type: functional, cell-based; procedure, shortened: as §1

SMILES	inhibition [1]	inhibition [2]	Activity (DU-145)	Activity (Daoy)	Activity (LN-229)	Activity (BJ)	Activity (Raji)	Activity (HepG2)	Activity (SJRH30)	Activity (MDA-MB-231)
COc1ccc2[nH]cc(CC(=O)NCCc3ccc(O)cc3)c2c1	–	–	Active	Active	inactive	Non-toxic	Active	inactive	Active	Active
CC(C(=O)NCCc1ccc(O)cc1)c1cccc(C(=O)c2ccccc2)c1 (racemic)	–	–	Active	Active	inactive	Non-toxic	Active	inactive	Active	Active
COCCN(CCc1ccc(O)cc1)C(=O)[C@@H](C)c1cccc(C(=O)c2ccccc2)c1	Active	Active	Active	Active	inactive	Non-toxic	Active	inactive	Active	Active
CC(C)Cc1ccc(C(C)C(=O)NCCc2ccc(O)cc2)cc1 (stereo unspecified)	–	–	Active	Active	inactive	Non-toxic	Active	inactive	Active	Active
O=C(Cc1ccc(Oc2ccccc2)cc1)NCCc1ccc(O)cc1	–	–	Active	Active	inactive	Non-toxic	Active	inactive	Active	Active
C[C@H](C(=O)Nc1ccc(O)cc1)c1cccc(C(=O)c2ccccc2)c1	Active	Active	Active	Active	inactive	Non-toxic	Active	inactive	Active	Active
COc1cccc(CCNC(=O)[C@@H](C)c2cccc(C(=O)c3ccccc3)c2)c1	Active	Active	Active	Active	inactive	Non-toxic	Active	inactive	Active	Active
C[C@H](CNC(=O)Nc1ccc(O)cc1)c1cccc(C(=O)c2ccccc2)c1	Active	Active	Active	Active	inactive	Toxic	Active	inactive	Active	Active
C[C@H](C(=O)NCCc1ccc(O)cc1)c1cccc(Cc2ccccc2)c1	–	–	Active	Active	inactive	Non-toxic	Active	inactive	Active	Active
COc1ccc2cc([C@@H](C)C(=O)NCCc3ccc(O)cc3)ccc2c1	–	–	Active	Active	inactive	Non-toxic	Active	inactive	Active	Active
C[C@H](C(=O)NCCc1ccc(O)cc1)c1cccc(C(O)c2ccccc2)c1 (stereo partly specified)	–	–	Active	Active	inactive	Non-toxic	Active	inactive	Active	Active
O=C(Cc1cccc(Oc2ccccc2)c1)NCCc1ccc(O)cc1	–	–	Active	Active	inactive	Non-toxic	Active	inactive	Active	Active
O=C(Cc1ccccc1Oc1ccccc1)NCCc1ccc(O)cc1	–	–	Active	Active	inactive	Non-toxic	Active	inactive	Active	Active

The next lines start with results.

inhibition [1]	inhibition [2]	SMILES	Activity (DU-145)	Activity (Daoy)	Activity (LN-229)	Activity (BJ)	Activity (Raji)	Activity (HepG2)	Activity (SJRH30)	Activity (MDA-MB-231)
Active	Active	COc1ccc(CCNC(=O)[C@@H](C)c2cccc(C(=O)c3ccccc3)c2)cc1	Active	Active	inactive	Non-toxic	Active	inactive	Active	Active
Active	Active	COc1ccccc1CCNC(=O)[C@@H](C)c1cccc(C(=O)c2ccccc2)c1	Active	Active	inactive	Non-toxic	Active	inactive	Active	Active
Active	Active	C[C@H](CNC(=O)NCCc1ccc(O)cc1)c1cccc(C(=O)c2ccccc2)c1	Active	Active	inactive	Toxic	Active	inactive	Active	Active
Active	Active	C[C@H](CNC(=O)c1ccc(O)cc1)c1cccc(C(=O)c2ccccc2)c1	Active	Active	inactive	Non-toxic	Active	inactive	Active	Active
Active	Active	C[C@H](C(=O)NCCc1ccc(Cl)cc1)c1cccc(C(=O)c2ccccc2)c1	Active	Active	inactive	Non-toxic	Active	inactive	Active	Active
Active	Active	C[C@H](CNC(=O)CCc1ccc(O)cc1)c1cccc(C(=O)c2ccccc2)c1	Active	Active	inactive	Non-toxic	Active	inactive	Active	Active
–	Active	C[C@H](C(=O)NCCc1ccccc1O)c1cccc(C(=O)c2ccccc2)c1	Active	Active	inactive	Non-toxic	Active	inactive	Active	Active
